Tests used:
PRRSV CH-1a strain = assay: Antiviral activity by IFA, PRRSV CH-1a in MARC-145 cells; format: cell-based; conditions: Porcine reproductive and respiratory syndrome virus, MARC145
How it was run: (§1)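 MARC-145 monolayers infected at 0.05 MOI for 2 h at 37 °C. Inoculum removed and fresh medium with serial compound concentrations added. Cells then fixed in 4% paraformaldehyde, permeabilized with Triton X-100, blocked with BSA and stained for N protein (mAb 4A5, 1:400, 4 °C overnight), with Alexa 568 secondary and DAPI. Red and blue ODs digitized; protection % derived against DMSO wells. EC50 by nonlinear regression; three independent experiments.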

PRRSV VR2332 strain = assay: Antiviral activity by IFA, PRRSV VR2332 in MARC-145 cells; format: cell-based; conditions: Porcine reproductive and respiratory syndrome virus, MARC145
How it was run: as §1

PRRSV GD-XH strain = assay: Antiviral activity by indirect immunofluorescence assay; format: cell-based, porcine reproductive and respiratory syndrome virus; conditions: MARC-145 cells; for EC50: Porcine reproductive and respiratory syndrome virus, MARC145, PRRSV GD-XH (0.05 MOI), IFA at 48 hpi; for Selectivity index (SI): ratio of CC50 to EC50, PRRSV GD-XH
PRRSV NADC30-like strain = assay: Antiviral activity by IFA, PRRSV NADC30-like in MARC-145 cells; format: cell-based; conditions: Porcine reproductive and respiratory syndrome virus, MARC145
How it was run: as §1

| EC50 (PRRSV CH-1a strain) [µM] | EC50 (PRRSV VR2332 strain) [µM] | EC50 (PRRSV GD-XH strain) [µM] | EC50 (PRRSV NADC30-like strain) [µM] | Compound | Selectivity index (SI) (PRRSV GD-XH strain) |
| --- | --- | --- | --- | --- | --- |
| 31.5 ± 2.8 | 22.3 ± 3.1 | 23.7 ± 3.1 | 16.8 ± 2.1 | NC(=O)c1ncn([C@@H]2O[C@H](CO)[C@@H](O)[C@H]2O)n1 [Ribavirin] | >27 |
| 11.3 ± 0.78 | 5.66 ± 0.52 | 8.03 ± 0.93 | 5.03 ± 0.35 | C[C@H]1[C@H](C)CC[C@]2(C(=O)O)CC[C@]3(C)C(=CC[C@@H]4[C@@]5(C)CC[C@H](O)C(C)(C)[C@@H]5CC[C@]43C)[C@H]12 [UA, Ursolic acid] | 8.1 |

— publication PMC9054602 (RSC Advances, 2020)
